# Activity calls are given as the source filed them. No cut-off for these calls is given here.
# Columns and labels:
# NCI-H460 = test: Cytotoxicity against human NCI-H460 cells at 1.5 x 10^-4 after 48 hrs; assay type: cell-based; details: nci-h460, 48 h
# Platelet [1] = test: Antiplatelet activity against adenosine diphosphate-induced platelet aggregation in human blood at 6.25 x 10^-4 M measured for 6 mins by multiplate electrical impedance aggregometry; assay type: functional, cell-based
# How it was run: (§1)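 Hirudin-anticoagulated (final […]) healthy-donor whole blood, used within 0.5–1 h. Compound in saline to final 6.25 × 10⁻⁴ M; saline control, acetylsalicylic acid 6.25 × 10⁻⁴ M reference. Blood mixed with saline at 37 °C for 180 s, then agonist at final TRAP-6 […], arachidonic acid 0.5 mM or ADP […]. Impedance recorded 6 min; AUC from mean of two curves, accepted if within 20%.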
# Plasma [2] = test: Anticoagulant activity in human plasma assessed as effect on prothrombin level by PT clotting time with factor II deficient plasma at 1 x 10^-3 M
# Plasma [3] = test: Anticoagulant activity in human plasma assessed as effect on prothrombin level by PT clotting time with factor II deficient plasma
# MCF7 = test: Cytotoxicity against human ER-positive MCF7 cells at 1.5 x 10^-4 after 48 hrs; assay type: cell-based; details: mcf7, 48 h
# Platelet [4] = test: Antiplatelet activity against thrombin receptor-activating peptide-6-induced platelet aggregation in human blood at 6.25 x 10^-4 M measured for 6 mins by multiplate electrical impedance aggregometry; assay type: functional, cell-based; how it was run: as §1
# Plasma [5] = test: Anticoagulant activity in human plasma assessed as effect on APC level using CBS 42.46 as synthetic substrate; assay type: functional, cell-free
# How it was run: (§2)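 Compound in saline added to citrated human plasma. Protein C activated by a snake venom-derived activator; enzyme formed quantified by amidolytic activity on chromogenic substrate CBS 42.46. Calibration curve linear 3–150%; normal and pathological control plasmas verify accuracy. Compounds at 1 × 10⁻³ M.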
# Plasma [6] = test: Anticoagulant activity in human plasma assessed as effect on APC level using CBS 42.46 as synthetic substrate at 1 x 10^-3 M; assay type: functional; how it was run: as §2
# [7] = Cytotoxicity against human A375-C5 cells at 1.5 x 10^-4 after 48 hrs; assay type: cell-based; details: a375-c5, 48 h
# Platelet [8] = test: Antiplatelet activity against arachidonic acid-induced platelet aggregation in human blood at 6.25 x 10^-4 M measured for 6 mins by multiplate electrical impedance aggregometry; assay type: functional, cell-based; how it was run: as §1
# Mus musculus = organism: Mus musculus; test: Acute hepatic toxicity in CD1 mouse; assay type: organism-based; details: in vivo
# [9] = molecular target: Coagulation factor X (Homo sapiens) (UniProt P00742); test: Inhibition of human factor 10a using CH3SO2-D-Leu-Gly-Arg-pNA, AcOH as substrate at 1 x 10^-3 M by chromogenic substrate hydrolysis assay
# How it was run: (§3)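 Chromogenic hydrolysis in 50 mM Tris/HCl pH 8.3, 227 mM NaCl, 0.1% BSA, with and without bovine antithrombin III (1 U/mL final). Human factor Xa 0.5 U/mL with CBS 31.39 […], or human thrombin 0.06 U/mL with Chromozym TH […]. Absorbance at 405 nm, enzyme-free blank subtracted; initial slope vs water control gives % inhibition. Compounds at 1 × 10⁻³ M; n = 6.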
# [10] = molecular target: Prothrombin (Homo sapiens) (UniProt P00734); test: Inhibition of human thrombin using Tosyl-Gly-Pro-Arg-p-nitroaniline as substrate at 1 x 10^-3 M by chromogenic substrate hydrolysis assay; how it was run: as §3
# Blood [11] = test: Anticoagulant activity in human whole blood assessed as clotting formation time at 3.12 x 10'4 M by InTEM-TEG assay; assay type: functional
# How it was run: (§4)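 Citrated whole blood (citrate:blood 1:9) from healthy donors. Compound in saline diluted 1:16 into blood to final 3.12 × 10⁻⁴ or 6.25 × 10⁻⁴ M; saline control. Thromboelastography with intrinsic activator (InTEM); R clotting time and K clot formation time in s. Mean of three independent experiments in duplicate.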
# Blood [12] = test: Anticoagulant activity in human whole blood assessed as clotting time at 3.12 x 10'4 M by thromboelastography assay; assay type: functional; how it was run: as §4
# Plasma [13] = test: Anticoagulant activity in human plasma assessed as concentration required to double activated partial thromboplastin time; assay type: functional
# How it was run: (§5)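 Pooled citrated human plasma; compounds in water (10% DMSO for some), final 5 × 10⁻³ to 0.05 × 10⁻³ M; heparin 0.1–10 UI/mL as reference. APTT, PT and TT measured on a coagulometer with commercial kits, clotting time in s. Duplicates repeated on three days (n = 6). Concentration doubling clotting time obtained by linear regression of each concentration-response curve.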
# [14] = Antiplatelet activity against collagen-epinephrine-activated platelet in human blood assessed as closure time at 6.25 x 10^-4 M; assay type: functional
# How it was run: (§6)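 Healthy-donor whole blood collected into hirudin (final […]), analysed within 0.5–1 h. Closure time measured in a PFA-100 under high shear through an aperture, platelets activated by a collagen-coated membrane with ADP or epinephrine.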
# [15] = molecular target: Antithrombin-III (Bos taurus) (UniProt P41361); test: Inhibition of bovine antithrombin-3 at 1 x 10^-3 M
# Plasma [16] = test: Anticoagulant activity in human plasma assessed as concentration required to double prothrombin time; assay type: functional; how it was run: as §5
# [17] = Metabolic stability of the compound in human plasma assessed as compound remaining after 3 hrs by IP-RP-HPLC analysis; assay type: ADME, cell-free; details: read-out: Stability
# How it was run: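 Compound at 25 mM final in human plasma diluted 1:1 with PBS pH 7.4, shaken at 37 °C; sampled at 0 and 180 min, three independent samples. TBA buffer (pH 8) added for ion-pairing, quenched with 4× cold acetonitrile, centrifuged, filtered, dried, redissolved in mobile phase. Quantified by ion-pairing RP-HPLC on C-18, phosphate/TBA buffer:acetonitrile 55:45, 1.0 mL/min.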
# [18] = Antiplatelet activity against collagen-ADP-activated platelet in human blood assessed as closure time at 6.25 x 10^-4 M; assay type: functional; how it was run: as §6
# Plasma [19] = test: Anticoagulant activity in human plasma assessed as concentration required to double thrombin time; assay type: functional; how it was run: as §5
# Plasma [20] = test: Anticoagulant activity in human plasma assessed as concentration required to double thrombin time at 5 x 10^-3 M; assay type: functional, cell-free; how it was run: as §5
# Blood [21] = test: Anticoagulant activity in human whole blood assessed as clotting formation time at 6.25 x 10'4 M by InTEM-TEG assay; assay type: functional; how it was run: as §4
# Blood [22] = test: Anticoagulant activity in human whole blood assessed as clotting time at 6.25 x 10'4 M by thromboelastography assay; assay type: functional; how it was run: as §4
# Chain of Antithrombin-III (Bos taurus) (P41361 whole entry): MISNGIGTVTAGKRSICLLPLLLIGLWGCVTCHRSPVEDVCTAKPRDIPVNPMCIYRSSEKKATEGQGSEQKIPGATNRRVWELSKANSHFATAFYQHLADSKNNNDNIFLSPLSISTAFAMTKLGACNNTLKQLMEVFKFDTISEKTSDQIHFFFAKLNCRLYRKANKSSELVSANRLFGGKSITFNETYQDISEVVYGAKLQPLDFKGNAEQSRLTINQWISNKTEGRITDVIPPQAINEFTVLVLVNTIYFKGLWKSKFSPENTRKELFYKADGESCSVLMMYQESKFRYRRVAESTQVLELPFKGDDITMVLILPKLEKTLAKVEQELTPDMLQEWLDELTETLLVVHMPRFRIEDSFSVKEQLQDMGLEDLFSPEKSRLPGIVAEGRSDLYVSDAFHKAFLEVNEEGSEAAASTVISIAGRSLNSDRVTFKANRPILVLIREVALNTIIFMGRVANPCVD
# Chain of Coagulation factor X (Homo sapiens) (P00742 41-179 limits assumed): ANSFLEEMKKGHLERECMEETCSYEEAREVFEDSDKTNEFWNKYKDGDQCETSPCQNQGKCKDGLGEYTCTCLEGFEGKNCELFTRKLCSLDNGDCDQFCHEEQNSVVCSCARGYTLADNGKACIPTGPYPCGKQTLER
# Chain of Coagulation factor X (Homo sapiens) (P00742 235-488 limits assumed): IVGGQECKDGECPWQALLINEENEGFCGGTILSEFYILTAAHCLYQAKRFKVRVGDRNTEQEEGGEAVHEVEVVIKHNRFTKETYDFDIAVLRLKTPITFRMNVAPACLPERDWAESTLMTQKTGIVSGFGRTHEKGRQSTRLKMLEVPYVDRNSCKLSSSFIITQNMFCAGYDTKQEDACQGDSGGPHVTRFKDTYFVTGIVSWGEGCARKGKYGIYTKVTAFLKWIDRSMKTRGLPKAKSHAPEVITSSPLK
inhibition [9],inhibition [10],inhibition [15],SMILES,Activity (NCI-H460),AUC (Platelet [1]) [AU.min],Activity (Plasma [2]) [%],Activity (Plasma [3]),Activity (MCF7),AUC (Platelet [4]) [AU.min],Activity (Plasma [5]),Activity (Plasma [6]) [%],Activity [7],AUC (Platelet [8]) [AU.min],Activity (Mus musculus),2aPTT (Plasma [13]),Activity (Plasma [13]),Time [14] [s],2PT (Plasma [16]) [mM],Activity (Plasma [16]),Time [18] [s],other results
,,,C[C@@H]1O[C@@H](OC[C@H]2O[C@@H](Oc3c(-c4ccc(OCCOS(=O)(=O)[O-])c(OCCOS(=O)(=O)[O-])c4)oc4cc(OCCOS(=O)(=O)[O-])cc(O)c4c3=O)[C@H](OS(=O)(=O)[O-])[C@@H](OS(=O)(=O)[O-])[C@@H]2OS(=O)(=O)[O-])[C@H](OS(=O)(=O)[O-])[C@H](OS(=O)(=O)[O-])[C@H]1OS(=O)(=O)[O-].[Na+].[Na+].[Na+].[Na+].[Na+].[Na+].[Na+].[Na+].[Na+],Non-toxic,330,10.9,Dose-dependent effect,Non-toxic,840,Dose-dependent effect,38.5,Non-toxic,330,,,,,,,,
,,,C[C@@H]1O[C@@H](OC[C@H]2O[C@@H](Oc3c(-c4ccc(OS(=O)(=O)[O-])c(OS(=O)(=O)[O-])c4)oc4cc(OS(=O)(=O)[O-])cc(OS(=O)(=O)[O-])c4c3=O)[C@H](OS(=O)(=O)[O-])[C@@H](OS(=O)(=O)[O-])[C@@H]2OS(=O)(=O)[O-])[C@H](OS(=O)(=O)[O-])[C@H](OS(=O)(=O)[O-])[C@H]1OS(=O)(=O)[O-].[Na+].[Na+].[Na+].[Na+].[Na+].[Na+].[Na+].[Na+].[Na+].[Na+],Non-toxic,230,9,Dose-dependent effect,Non-toxic,950,Dose-dependent effect,28.5,Non-toxic,215,Non-toxic,,,,,,,
inactive,inactive,inactive,O=S(=O)([O-])OC[C@H]1O[C@@H](Oc2cc(/C=C/c3ccc(OS(=O)(=O)[O-])cc3)cc(OS(=O)(=O)[O-])c2)[C@H](OS(=O)(=O)[O-])[C@@H](OS(=O)(=O)[O-])[C@@H]1OS(=O)(=O)[O-].[Na+].[Na+].[Na+].[Na+].[Na+].[Na+],Non-toxic,173,12,Dose-dependent effect,Non-toxic,1020,Dose-dependent effect,50.5,Non-toxic,400,,0.146 mM,Dose-dependent effect,273,1.77,Dose-dependent effect,212,Time (Blood [11]): 136 s; Time (Blood [12]): 447 s; remaining at 3 h [17]: 95%; Activity (Plasma [19]): Dose-dependent effect; Activity (Plasma [19]; record 2): 1.95 mM
inactive,inactive,inactive,O=C1O[C@H]([C@H](COS(=O)(=O)[O-])OS(=O)(=O)[O-])C(OS(=O)(=O)[O-])=C1OS(=O)(=O)[O-].[Na+].[Na+].[Na+].[Na+] [ASCORBIC ACID PERSULFATE],,680,91.5,,,1100,,94,,905,,0.315 mM,Dose-dependent effect,121,> 5,Dose-dependent effect,106,Activity (Plasma [20]): inactive; Time (Blood [21]): 84 s; Time (Blood [22]): 205 s
inactive,inactive,inactive,O=c1ccc2cc(O[C@@H]3O[C@H](COS(=O)(=O)[O-])[C@@H](OS(=O)(=O)[O-])[C@H](OS(=O)(=O)[O-])[C@H]3OS(=O)(=O)[O-])c(OS(=O)(=O)[O-])cc2o1.[Na+].[Na+].[Na+].[Na+].[Na+] [ESCULIN PERSULFATE],Non-toxic,980,64.5,,Non-toxic,890,,87,Non-toxic,980,,0.309 mM,Dose-dependent effect,,> 5,Dose-dependent effect,,Activity (Plasma [20]): inactive; Time (Blood [21]): 95 s; Time (Blood [22]): 340 s
,,,COc1ccc(-c2cc(=O)c3c(O)cc(O[C@@H]4O[C@H](CO[C@@H]5O[C@@H](C)[C@H](OS(=O)(=O)[O-])[C@@H](OS(=O)(=O)[O-])[C@H]5OS(=O)(=O)[O-])[C@@H](OS(=O)(=O)[O-])[C@H](OS(=O)(=O)[O-])[C@H]4OS(=O)(=O)[O-])cc3o2)cc1O.[Na+].[Na+].[Na+].[Na+].[Na+].[Na+] [HEXASULFATED DIOSMIN],Non-toxic,200,54,,Non-toxic,1090,,87,Non-toxic,340,Non-toxic,4.35 ×10⁻⁴ M,,,,,,
